Assay results: ChEMBL document CHEMBL2440030, “Insights into soluble guanylyl cyclase activation derived from improved heme-mimetics” (J Med Chem, 2013)
Activity calls are given as the source filed them. No cut-off for these calls is given here.

organism: Rattus norvegicus; test: Activation of soluble guanylyl cyclase in Wistar rat aortic smooth muscle cell assessed as increase of cGMP accumulation after 15 mins by enzyme immunoassay
Outline: (§1)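 Confluent rat aortic smooth muscle cells were exposed to vehicle or compound (0.01−1 μM) for 15 min, alone or together with 1 μM BAY 58-2667. cGMP was then extracted and quantified. Values are means ± SEM, n = 4.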

How did the Activity turn out when `O=C(O)CCCCN(CCc1ccccc1OCc1ccc(-c2ccc(Oc3ccccc3)cc2)cc1)Cc1ccc(C(=O)O)cc1` was run?
The Activity was “Dose-dependent effect”.

organism: Rattus norvegicus; test: Activation of soluble guanylyl cyclase in Wistar rat aortic smooth muscle cell assessed as increase of cGMP accumulation at 1 uM after 15 mins by enzyme immunoassay; outline: as §1

`O=C(O)CCCCN(CCc1ccccc1OCc1ccc(-c2ccc(OCc3ccccc3)cc2)cc1)Cc1ccc(C(=O)O)cc1` was tested. Which Activity did it give?
Its Activity is “Active”.

For `O=C(O)CCCN(CCc1ccccc1OCc1ccc(CCc2ccccc2)cc1)Cc1ccc(C(=O)O)cc1`, which Activity is on record?
Its Activity is “inactive”.

With `O=C(O)CCCCCN(CCc1ccccc1OCc1ccc(CCc2ccccc2)cc1)Cc1ccc(C(=O)O)cc1` as the molecule, how does the Activity read?
Its Activity is “inactive”.

Which Activity does the source give for `COc1ccc(COc2ccc(-c3ccc(COc4ccccc4CCN(CCCCC(=O)O)Cc4ccc(C(=O)O)cc4)cc3)cc2)cc1` here?
Its Activity is “Active”.

With `O=C(O)CCCCN(CCc1ccccc1OCc1ccc(-c2ccc(Oc3ccccc3)cc2)cc1)Cc1ccc(C(=O)O)cc1` as the molecule, how does the Activity read?
Its Activity is “Active”.

With `O=C(O)CCCC(=O)N(CCc1ccccc1OCc1ccc(-c2ccc(OCc3ccccc3)cc2)cc1)Cc1ccc(C(=O)O)cc1` as the molecule, how does the Activity read?
Its Activity is “Active”.

organism: Rattus norvegicus; test: Inhibition of soluble guanylyl cyclase in Wistar rat aortic smooth muscle cell assessed as reduction of cGMP accumulation at 1 uM after 15 mins by enzyme immunoassay; outline: as §1

For `O=C(O)CCCCC(=O)N(CCc1ccccc1OCc1ccc(CCc2ccccc2)cc1)Cc1ccc(C(=O)O)cc1`, which inhibition is on record?
The inhibition was 80%.

For `O=C(O)CCC(=O)N(CCc1ccccc1OCc1ccc(CCc2ccccc2)cc1)Cc1ccc(C(=O)O)cc1`, which inhibition is on record?
The inhibition was 80%.

`O=C(O)CCCC(=O)N(CCc1ccccc1OCc1ccc(CCc2ccccc2)cc1)Cc1ccc(C(=O)O)cc1` was tested. Which inhibition did it give?
The inhibition was 80%.
